Measured values published in ChEMBL document CHEMBL1129752, “Novel 3-Pyridyl ethers with subnanomolar affinity for central neuronal nicotinic acetylcholine receptors” (J Med Chem, 1996).

Experiments:
IMR-32 [1] = test: Ability to stimulate Rb+ efflux from human IMR-32 cell preparations containing human alpha3-betaX receptors; format: functional, cell-based
K177 cell line [2] = test: Ability to stimulate Rb+ efflux from human K177 cell preparations containing human alpha4-beta2 receptors; format: functional, cell-based
K177 cell line [3] = test: Maximum efficacy relative to 100(uM) (S)-nicotine for cell preparations containing alpha4-beta2 K177 cells; format: functional, Homo sapiens
[4] = target: Neuronal acetylcholine receptor; test: Binding affinity against Nicotinic Acetylcholine Receptor was determined by measuring the displacement of [3H]cytisine from a preparation of whole rat brain.
Method in brief: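 Displacement of the radioligand [3H]-(-)-cytisine from a whole rat brain preparation, which mainly labels the α4β2 receptor subtype. The procedure follows a previously published method.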

IMR-32 [5] = test: Maximum efficacy relative to 100(uM) (S)-nicotine for cell preparations containing alpha3-betaX IMR32 cells; format: functional, Homo sapiens
IMR-32 (Homo sapiens) = test: Ability to stimulate Rb+ efflux from human IMR-32 cell preparations containing human alpha3-betaX receptors

Row | Structure (SMILES) | EC50 (IMR-32 [1]) | EC50 (K177 cell line [2]; Homo sapiens, K177) | Max (K177 cell line [3]) | Ki [4] | Max (IMR-32 [5]) | IC50 (IMR-32 [1]) | IC50 (K177 cell line [2]) | EC50 (K177 cell line [2]; k177) | Max (IMR-32 (Homo sapiens))
1 | CN1CC[C@@H]1COc1cccnc1 | 38 µM | 35 µM | 103% | 0.0035 µM | 39% |  |  |  | 
2 | c1cncc(OC[C@H]2CCN2)c1 | 1.1 µM | 0.4 µM | 159% |  | 116% |  |  |  | 
3 | CN1CC[C@H]1COc1cccnc1 | 30 µM | 3.7 µM | 116% | 0.00045 µM | 74% |  |  |  | 
4 | CN1CCC[C@@H]1COc1cccnc1 |  |  | <10% | 0.0197 µM | <20% | 54 µM | 110 µM |  | 
5 | c1cncc(OC[C@H]2CCCN2)c1 | 5.8 µM | 4.3 µM | 120% | 0.00014 µM | 100% |  |  |  | 
6 | c1cncc(OC[C@@H]2CCN2)c1 | 0.7 µM | 0.68 µM | 163% |  | 113% |  |  |  | 
7 | CN1CCC[C@H]1COc1cccnc1 (stereo in doubt; 2a) |  |  |  | 0.00015 µM | 100% |  |  | 0.75 µM | 
8 | Clc1ccc(C2CC3CCC2N3)cn1 (stereo not drawn) [EPIBATIDINE] | 0.007 µM | 0.017 µM |  |  | 156% |  |  |  | 156%
9 | CN1CCC[C@H]1c1cccnc1 [NICOTINE] |  | 5 µM |  |  | 100% |  |  |  | 100%
